How the values were obtained:
[1] = biological target: T1, Metabotropic glutamate receptor 2 (Homo sapiens, UniProt Q14416); assay: Displacement of [3H]JNJ-46281222 from human metabotropic glutamate receptor 2 expressed in CHOK1 cell membranes assessed as association rate constant measured every 30 sec for 120 mins by scintillation proximity assay
Outline: (§1)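 For the SPA competition association, CHO-K1_hmGlu2 membranes (20 µg) were pre-coupled 30 min to WGA SPA beads, then mixed with 6 nM [3H]JNJ-46281222, competitor and 1 mM glutamate. Counts were read every 30 s for 120 min at 28°C.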
Target sequence in this assay (Q14416 19-872 limits assumed): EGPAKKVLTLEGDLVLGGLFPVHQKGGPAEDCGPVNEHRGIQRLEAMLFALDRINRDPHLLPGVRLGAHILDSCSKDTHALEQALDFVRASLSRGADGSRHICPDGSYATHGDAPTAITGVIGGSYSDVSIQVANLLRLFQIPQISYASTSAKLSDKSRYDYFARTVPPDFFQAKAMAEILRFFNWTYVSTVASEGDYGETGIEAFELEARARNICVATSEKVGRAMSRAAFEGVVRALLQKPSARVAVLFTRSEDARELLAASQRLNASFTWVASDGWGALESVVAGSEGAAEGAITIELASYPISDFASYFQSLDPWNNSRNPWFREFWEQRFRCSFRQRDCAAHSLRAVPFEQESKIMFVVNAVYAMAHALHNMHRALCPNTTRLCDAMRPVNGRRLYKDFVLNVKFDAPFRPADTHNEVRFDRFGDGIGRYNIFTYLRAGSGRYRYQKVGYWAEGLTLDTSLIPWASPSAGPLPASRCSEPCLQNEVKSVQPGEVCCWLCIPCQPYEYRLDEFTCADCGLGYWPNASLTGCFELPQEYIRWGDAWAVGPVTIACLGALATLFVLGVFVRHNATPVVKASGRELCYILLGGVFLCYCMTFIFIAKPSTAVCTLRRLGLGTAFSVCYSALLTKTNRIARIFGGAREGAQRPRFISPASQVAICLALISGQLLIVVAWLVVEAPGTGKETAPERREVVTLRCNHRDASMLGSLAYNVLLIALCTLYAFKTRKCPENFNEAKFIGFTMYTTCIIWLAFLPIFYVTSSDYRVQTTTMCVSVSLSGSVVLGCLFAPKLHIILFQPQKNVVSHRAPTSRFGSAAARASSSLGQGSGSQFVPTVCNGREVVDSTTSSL

[2] = biological target: T1, Metabotropic glutamate receptor 2; assay: Displacement of [3H]JNJ-46281222 from human metabotropic glutamate receptor 2 expressed in CHOK1 cell membranes assessed as dissociation rate constant measured every 30 sec for 120 mins by scintillation proximity assay; outline: as §1
Target sequence in this assay (Q14416 19-872 limits assumed): as above

[3] = biological target: T1, Metabotropic glutamate receptor 2; assay: Displacement of [3H]JNJ-46281222 from human metabotropic glutamate receptor 2 expressed in CHOK1 cell membranes assessed as residence time measured every 30 sec for 120 mins by scintillation proximity assay; outline: as §1
Target sequence in this assay (Q14416 19-872 limits assumed): as above

[4] = biological target: T1, Metabotropic glutamate receptor 2; assay: Binding affinity to human metabotropic glutamate receptor 2 expressed in CHOK1 cell membranes by scintillation proximity assay
Target sequence in this assay (Q14416 whole entry): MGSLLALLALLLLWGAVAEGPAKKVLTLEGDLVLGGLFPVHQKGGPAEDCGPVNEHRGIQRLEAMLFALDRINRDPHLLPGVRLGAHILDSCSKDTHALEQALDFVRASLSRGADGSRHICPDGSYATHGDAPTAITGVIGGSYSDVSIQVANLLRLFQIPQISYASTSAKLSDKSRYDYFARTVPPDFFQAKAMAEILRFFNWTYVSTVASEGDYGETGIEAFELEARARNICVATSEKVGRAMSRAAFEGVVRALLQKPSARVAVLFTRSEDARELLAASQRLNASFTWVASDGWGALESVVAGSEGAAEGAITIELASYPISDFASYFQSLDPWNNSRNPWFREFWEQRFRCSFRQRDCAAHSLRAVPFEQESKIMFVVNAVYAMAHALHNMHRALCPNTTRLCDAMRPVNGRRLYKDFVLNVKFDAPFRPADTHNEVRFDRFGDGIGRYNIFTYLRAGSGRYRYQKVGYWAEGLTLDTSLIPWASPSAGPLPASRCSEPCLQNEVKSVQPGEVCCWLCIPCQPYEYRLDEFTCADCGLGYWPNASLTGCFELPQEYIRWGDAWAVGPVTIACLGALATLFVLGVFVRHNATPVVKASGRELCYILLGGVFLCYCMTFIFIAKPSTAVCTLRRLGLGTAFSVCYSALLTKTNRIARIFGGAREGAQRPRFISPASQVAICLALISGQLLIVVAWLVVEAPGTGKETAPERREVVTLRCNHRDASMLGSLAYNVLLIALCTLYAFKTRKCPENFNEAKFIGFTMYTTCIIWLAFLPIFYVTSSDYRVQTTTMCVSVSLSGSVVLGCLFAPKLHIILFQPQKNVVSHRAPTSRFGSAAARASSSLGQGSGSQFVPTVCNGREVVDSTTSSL

[5] = biological target: T1, Metabotropic glutamate receptor 2; assay: Positive allosteric modulation of human metabotropic glutamate receptor 2 expressed in CHOK1 cell membranes assessed as increase in glutamate-induced [35S]GTPgammaS binding preincubated for 30 mins followed by [35S]GTPgammaS addition measured after 30 mins by Topcount scintillation counting method; type: functional
Target sequence in this assay (Q14416 whole entry): as above

[6] = biological target: T1, Metabotropic glutamate receptor 2; assay: Displacement of [3H]-JNJ46281222 from human metabotropic glutamate receptor 2 expressed in CHOK1 cell membranes after 60 mins by microbeta counting analysis
Target sequence in this assay (Q14416 whole entry): as above

K [1] | K [2] [min⁻¹] | TIME [3] [h] | Kd [4] [nM] | EC50 [5] [nM] | Ki [6] [nM] | Structure (SMILES)
8.3 ×10⁶ /M/min | 0.095 | 0.175 | 11.5 | 64.6 | 10 | Cc1cc(Oc2ccc(-c3ccn4c(CC5CC5)nnc4c3C(F)(F)F)cc2F)cc(C)n1
6.5 ×10⁶ /M/min | 0.07 | 0.237 | 10.7 | 28.2 | 25.1 | Cc1ccc(Oc2ccc(-c3ccn4c(CC5CC5)nnc4c3C(C)C)cc2F)c(C)n1
3.6 ×10⁷ /M/min | 0.121 | 0.137 | 3.4 | 17.4 | 3.89 | CC(C)Nc1ccc(-c2ccn3c(CC4CC4)nnc3c2C(F)(F)F)cc1Cl
5.7 ×10⁶ /M/min | 0.058 | 0.285 |  |  |  | O[C@H]1CC[C@@H](Nc2ccc(-c3ccn4c(CC5CC5)nnc4c3C(F)(F)F)cc2Cl)CC1
1.5 ×10⁷ /M/min | 0.044 | 0.378 | 2.9 | 5.89 | 2.04 | COc1ccc(CNc2ccc(-c3ccn4c(CC5CC5)nnc4c3C(F)(F)F)cc2F)cn1
3.6 ×10⁷ /M/min | 0.075 | 0.223 | 2.1 | 29.5 | 11.7 | CCOCc1nnc2c(C(F)(F)F)c(-c3ccc(Oc4ccc(C)nc4C)c(F)c3)ccn12
3 ×10⁶ /M/min | 0.069 | 0.24 | 23.3 | 100 | 18.6 | CCc1cc(Oc2ccc(-c3ccn4c(CC5CC5)nnc4c3Cl)cc2F)ccn1
1.1 ×10⁷ /M/min | 0.173 | 0.0967 | 16 | 40.7 | 11.7 | COc1ccc(COc2ccc(-c3ccn4c(CC5CC5)nnc4c3C(F)(F)F)cc2F)cn1
1.4 ×10⁷ /M/min | 0.125 | 0.133 | 8.7 | 57.5 | 8.71 | COc1ccc(COc2ccc(-c3ccn4c(CC5CC5)nnc4c3C(F)(F)F)cc2)cn1
2.6 ×10⁶ /M/min | 0.096 | 0.173 | 37.6 | 251 | 63.1 | Cc1cc(Oc2ccc(-c3ccn4c(CC5CC5)nnc4c3Cl)cc2F)ccn1
4.6 ×10⁶ /M/min | 0.086 | 0.193 |  |  |  | Cc1c(OCc2cccc(-c3ccc(C(=O)O)cc3)c2)cc2c(c1C)C(=O)C(C1CCCC1)C2 (configuration not stated)
7 ×10⁶ /M/min | 0.136 | 0.122 | 19.5 | 148 | 38.9 | Clc1cc(-c2ccn3c(CC4CC4)nnc3c2Cl)ccc1NC1CCOCC1
1.7 ×10⁶ /M/min | 0.073 | 0.228 | 42.7 | 87.1 | 53.7 | Fc1cc(-c2ccn3c(CC4CC4)nnc3c2Cl)ccc1Oc1ccnc(C2CC2)c1
9.8 ×10⁶ /M/min | 0.09 | 0.185 | 9.2 | 56.2 | 7.08 | Cc1cc(Oc2ccc(-c3ccn4c(CC5CC5)nnc4c3C(F)(F)F)cc2F)ccn1
7.7 ×10⁷ /M/min | 0.088 | 0.188 | 1.2 | 7.76 | 2.24 | FC(F)(F)c1c(-c2ccc(NC3CC3)c(Cl)c2)ccn2c(CC3CC3)nnc12
6.2 ×10⁶ /M/min | 0.097 | 0.172 | 15.6 | 151 | 7.41 | COc1ccc(CNc2ccc(-c3ccn4c(CC5CC5)nnc4c3Cl)cc2)cn1
1.1 ×10⁷ /M/min | 0.033 | 0.513 |  |  |  | O[C@H]1CC[C@H](Nc2ccc(-c3ccn4c(CC5CC5)nnc4c3C(F)(F)F)cc2Cl)CC1

K [1] | K [2] [min⁻¹] | TIME [3] [h] | Kd [4] [nM] | EC50 [5] [nM] | Ki [6] [nM] | Structure (SMILES)
1.2 ×10⁷ /M/min | 0.036 | 0.468 | 3 | 25.1 | 1.91 | O[C@H]1CC[C@H](Oc2ccc(-c3ccn4c(CC5CC5)nnc4c3C(F)(F)F)cc2Cl)CC1
2.1 ×10⁵ /M/min | 0.128 | 0.13 |  |  |  | Cc1cc(-c2nc(CN3CCNCC3)no2)cc2c1C(=O)N(Cc1ccc(OC(F)(F)F)cc1)C2
6.3 ×10⁶ /M/min | 0.097 | 0.172 | 15.3 | 40.7 | 1.95 | Cc1ccc(Oc2ccc(-c3ccn4c(CC5CC5)nnc4c3Cl)cc2F)c(C)n1
1.4 ×10⁷ /M/min | 0.084 | 0.198 | 6.1 | 29.5 | 6.76 | Clc1cc(-c2ccn3c(CC4CC4)nnc3c2Cl)ccc1NC1CC1
6.9 ×10⁶ /M/min | 0.056 | 0.295 | 8.1 | 97.7 | 32.4 | O[C@H]1CC[C@@H](Oc2ccc(-c3ccn4c(CC(F)(F)F)nnc4c3Cl)cc2Cl)CC1
6.1 ×10⁶ /M/min | 0.044 | 0.378 | 7.3 | 2.88 | 1.51 | Cc1ccc(Oc2ccc(-c3ccn4c(CC5CC5)nnc4c3C(F)(F)F)cc2Cl)c(C)n1
1.7 ×10⁶ /M/min | 0.091 | 0.183 | 54 | 631 | 61.7 | FC(F)(F)c1c(-c2ccc(CNC3CCOCC3)c(Cl)c2)ccn2c(CC3CC3)nnc12
5.5 ×10⁶ /M/min | 0.096 | 0.175 | 17.4 | 17.4 | 14.8 | Cc1ccc(Oc2ccc(-c3ccn4c(CC5CC5)nnc4c3C)cc2Cl)c(C)n1
3 ×10⁶ /M/min | 0.076 | 0.22 | 25.2 | 74.1 | 6.46 | CCOCc1nnc2c(Cl)c(-c3ccc(Oc4ccc(C)nc4C)c(F)c3)ccn12
3.3 ×10⁶ /M/min | 0.092 | 0.182 | 28.1 | 224 | 22.9 | Clc1cc(-c2ccn3c(CC4CC4)nnc3c2Cl)ccc1OC1CCOCC1
3.4 ×10⁷ /M/min | 0.069 | 0.243 | 2 | 15.1 | 3.16 | COc1ccc(CNc2ccc(-c3ccn4c(CC5CC5)nnc4c3C(F)(F)F)cc2)cn1
4.6 ×10⁷ /M/min | 0.1 | 0.167 | 2.2 | 93.3 | 8.91 | CC(C)Nc1ccc(-c2ccn3c(CC4CC4)nnc3c2C(F)(F)F)cc1F
8.6 ×10⁶ /M/min | 0.086 | 0.193 | 10 | 77.6 | 21.9 | Cc1ccc(Oc2ccc(-c3ccn4c(CC5CC5)nnc4c3C)cc2F)c(C)n1
7.7 ×10⁷ /M/min | 0.086 | 0.198 | 1.1 | 30.2 | 3.63 | Fc1cc(-c2ccn3c(CC4CC4)nnc3c2C(F)(F)F)ccc1NC1CC1
6.7 ×10⁶ /M/min | 0.084 | 0.197 | 12.7 | 33.1 | 3.02 | O[C@H]1CC[C@H](Nc2ccc(-c3ccn4c(CC5CC5)nnc4c3Cl)cc2Cl)CC1
5 ×10⁶ /M/min | 0.101 | 0.165 | 20.3 | 224 | 61.7 | CC(C)Nc1ccc(-c2ccn3c(CC4CC4)nnc3c2Cl)cc1F
2.9 ×10⁷ /M/min | 0.096 | 0.175 | 3.3 | 29.5 | 7.94 | Cc1ccc(Oc2ccc(-c3ccn4c(CC(F)(F)F)nnc4c3Cl)cc2F)c(C)n1

— ChEMBL document CHEMBL4038323, “Discovery and Kinetic Profiling of 7-Aryl-1,2,4-triazolo[4,3-a]pyridines: Positive Allosteric Modulators of the Metabotropic Glutamate Receptor 2” (J Med Chem, 2017)
